Results: ChEMBL document CHEMBL1138252, “Synthesis, in vitro inhibitory activity towards COX-2 and haemolytic activity of derivatives of esculentoside A” (Bioorg Med Chem Lett, 2007)

Columns and labels:
[1] = Toxicity against new Zealand rabbit blood assessed as hemolysis after 60 mins; assay type: tissue-based, Oryctolagus cuniculus; conditions: read-out: HD50
Method in brief: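 Erythrocytes washed three times in PBS (pH 7.4) and diluted to a 10% suspension. Compounds were dissolved in DMSO, then diluted with PBS to 2.5–250 µg/mL. Suspension was added, and samples were stirred and incubated 60 min at 37 °C with periodic stirring. After centrifugation at 3000 rpm for 5 min, supernatant A540 was read. Haemolysis % was calculated relative to distilled water (100%).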

[2] = target: T1, Prostaglandin G/H synthase 2 (Homo sapiens) (UniProt P35354); conditions: Spodoptera frugiperda; Sf9; at 10 µM;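 also: recombinant human COX2 made in Sf9 insect cells, read-out is reactive oxygen species formed on arachidonic acid stimulation, measured after 30 min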
T1 sequence (whole entry): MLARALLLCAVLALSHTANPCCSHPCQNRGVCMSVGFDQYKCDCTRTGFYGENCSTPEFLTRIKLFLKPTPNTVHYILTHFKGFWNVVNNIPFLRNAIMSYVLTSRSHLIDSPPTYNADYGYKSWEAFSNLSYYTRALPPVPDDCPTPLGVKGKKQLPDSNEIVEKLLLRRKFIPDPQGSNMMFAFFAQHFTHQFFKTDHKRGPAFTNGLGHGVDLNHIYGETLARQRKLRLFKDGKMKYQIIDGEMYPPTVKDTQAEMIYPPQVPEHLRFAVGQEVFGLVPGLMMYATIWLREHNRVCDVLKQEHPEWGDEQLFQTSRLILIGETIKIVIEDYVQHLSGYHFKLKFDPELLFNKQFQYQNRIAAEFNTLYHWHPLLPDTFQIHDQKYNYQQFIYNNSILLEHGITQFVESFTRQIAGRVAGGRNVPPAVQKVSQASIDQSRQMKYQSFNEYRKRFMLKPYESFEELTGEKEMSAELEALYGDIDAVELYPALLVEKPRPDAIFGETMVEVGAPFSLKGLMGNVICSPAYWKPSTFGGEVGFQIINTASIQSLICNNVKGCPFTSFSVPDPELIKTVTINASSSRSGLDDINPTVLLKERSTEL

Row | inhibition [2] [%] | Structure (SMILES) | HC50 at 1 h [1] [µM]
1 | 126 | COC(=O)[C@@]1(C)CC[C@]2(C(=O)NCc3ccc(Cl)cc3)CC[C@]3(C)C(=CC[C@@H]4[C@@]5(C)C[C@H](O)[C@H](O[C@@H]6OC[C@@H](O[C@@H]7O[C@H](CO)[C@@H](O)[C@H](O)[C@H]7O)[C@H](O)[C@H]6O)[C@@](C)(CO)[C@@H]5CC[C@]43C)[C@@H]2C1 | < 2.6
2 | – | COC(=O)[C@@H](C)NC(=O)[C@]12CC[C@](C)(C(=O)OC)C[C@H]1C1=CC[C@@H]3[C@@]4(C)C[C@H](O)[C@H](O[C@@H]5OC[C@@H](O[C@@H]6O[C@H](CO)[C@@H](O)[C@H](O)[C@H]6O)[C@H](O)[C@H]5O)[C@@](C)(CO)[C@@H]4CC[C@@]3(C)[C@]1(C)CC2 | > 274
3 | 19.4 | COC(=O)[C@@]1(C)CC[C@]2(C(=O)NCc3ccc(OC)c(OC)c3)CC[C@]3(C)C(=CC[C@@H]4[C@@]5(C)C[C@H](O)[C@H](O[C@@H]6OC[C@@H](O[C@@H]7O[C@H](CO)[C@@H](O)[C@H](O)[C@H]7O)[C@H](O)[C@H]6O)[C@@](C)(CO)[C@@H]5CC[C@]43C)[C@@H]2C1 | 215
4 | – | CNC(=O)[C@]12CC[C@](C)(C(=O)OC)C[C@H]1C1=CC[C@@H]3[C@@]4(C)C[C@H](O)[C@H](O[C@@H]5OC[C@@H](O[C@@H]6O[C@H](CO)[C@@H](O)[C@H](O)[C@H]6O)[C@H](O)[C@H]5O)[C@@](C)(CO)[C@@H]4CC[C@@]3(C)[C@]1(C)CC2 | 276
5 | – | COC(=O)[C@@]1(C)CC[C@]2(C(=O)On3nnc4ccccc43)CC[C@]3(C)C(=CC[C@@H]4[C@@]5(C)C[C@H](O)[C@H](O[C@@H]6OC[C@@H](O[C@@H]7O[C@H](CO)[C@@H](O)[C@H](O)[C@H]7O)[C@H](O)[C@H]6O)[C@@](C)(CO)[C@@H]5CC[C@]43C)[C@@H]2C1 | 55.2
6 | 75 | COC(=O)[C@@]1(C)CC[C@]2(C(=O)N(C(=O)NC3CCCCC3)C3CCCCC3)CC[C@]3(C)C(=CC[C@@H]4[C@@]5(C)C[C@H](O)[C@H](O[C@@H]6OC[C@@H](O[C@@H]7O[C@H](CO)[C@@H](O)[C@H](O)[C@H]7O)[C@H](O)[C@H]6O)[C@@](C)(CO)[C@@H]5CC[C@]43C)[C@@H]2C1 | < 2.4
7 | 4.6 | COC(=O)[C@@]1(C)CC[C@]2(C(=O)N3CCNCC3)CC[C@]3(C)C(=CC[C@@H]4[C@@]5(C)C[C@H](O)[C@H](O[C@@H]6OC[C@@H](O[C@@H]7O[C@H](CO)[C@@H](O)[C@H](O)[C@H]7O)[C@H](O)[C@H]6O)[C@@](C)(CO)[C@@H]5CC[C@]43C)[C@@H]2C1 | –
8 | 82.9 | COC(=O)[C@@]1(C)CC[C@]2(C(=O)NCc3ccccc3Cl)CC[C@]3(C)C(=CC[C@@H]4[C@@]5(C)C[C@H](O)[C@H](O[C@@H]6OC[C@@H](O[C@@H]7O[C@H](CO)[C@@H](O)[C@H](O)[C@H]7O)[C@H](O)[C@H]6O)[C@@](C)(CO)[C@@H]5CC[C@]43C)[C@@H]2C1 | 42.8
9 | 26.9 | COC(=O)[C@@]1(C)CC[C@]2(C(=O)NCc3ccccc3)CC[C@]3(C)C(=CC[C@@H]4[C@@]5(C)C[C@H](O)[C@H](O[C@@H]6OC[C@@H](O[C@@H]7O[C@H](CO)[C@@H](O)[C@H](O)[C@H]7O)[C@H](O)[C@H]6O)[C@@](C)(CO)[C@@H]5CC[C@]43C)[C@@H]2C1 | 136
10 | – | COC(=O)[C@@H](Cc1ccccc1)NC(=O)[C@]12CC[C@](C)(C(=O)OC)C[C@H]1C1=CC[C@@H]3[C@@]4(C)C[C@H](O)[C@H](O[C@@H]5OC[C@@H](O[C@@H]6O[C@H](CO)[C@@H](O)[C@H](O)[C@H]6O)[C@H](O)[C@H]5O)[C@@](C)(CO)[C@@H]4CC[C@@]3(C)[C@]1(C)CC2 | 204
11 | 21.7 | COC(=O)[C@@]1(C)CC[C@]2(C(=O)O)CC[C@]3(C)C(=CC[C@@H]4[C@@]5(C)C[C@H](O)[C@H](O[C@@H]6OC[C@@H](O[C@@H]7O[C@H](CO)[C@@H](O)[C@H](O)[C@H]7O)[C@H](O)[C@H]6O)[C@@](C)(CO)[C@@H]5CC[C@]43C)[C@@H]2C1 | 186
12 | – | CCCNC(=O)[C@]12CC[C@](C)(C(=O)OC)C[C@H]1C1=CC[C@@H]3[C@@]4(C)C[C@H](O)[C@H](O[C@@H]5OC[C@@H](O[C@@H]6O[C@H](CO)[C@@H](O)[C@H](O)[C@H]6O)[C@H](O)[C@H]5O)[C@@](C)(CO)[C@@H]4CC[C@@]3(C)[C@]1(C)CC2 | 191
13 | – | COC(=O)[C@H](NC(=O)[C@]12CC[C@](C)(C(=O)OC)C[C@H]1C1=CC[C@@H]3[C@@]4(C)C[C@H](O)[C@H](O[C@@H]5OC[C@@H](O[C@@H]6O[C@H](CO)[C@@H](O)[C@H](O)[C@H]6O)[C@H](O)[C@H]5O)[C@@](C)(CO)[C@@H]4CC[C@@]3(C)[C@]1(C)CC2)C(C)C | > 266
14 | 47.7 | COC(=O)[C@@H](Cc1c[nH]c2ccccc12)NC(=O)[C@]12CC[C@](C)(C(=O)OC)C[C@H]1C1=CC[C@@H]3[C@@]4(C)C[C@H](O)[C@H](O[C@@H]5OC[C@@H](O[C@@H]6O[C@H](CO)[C@@H](O)[C@H](O)[C@H]6O)[C@H](O)[C@H]5O)[C@@](C)(CO)[C@@H]4CC[C@@]3(C)[C@]1(C)CC2 | > 243
15 | – | COC(=O)[C@@]1(C)CC[C@]2(C(=O)NCCO)CC[C@]3(C)C(=CC[C@@H]4[C@@]5(C)C[C@H](O)[C@H](O[C@@H]6OC[C@@H](O[C@@H]7O[C@H](CO)[C@@H](O)[C@H](O)[C@H]7O)[C@H](O)[C@H]6O)[C@@](C)(CO)[C@@H]5CC[C@]43C)[C@@H]2C1 | > 287
16 | 56.8 | COC(=O)[C@@]1(C)CC[C@]2(C(=O)NCc3ccc(OC)cc3)CC[C@]3(C)C(=CC[C@@H]4[C@@]5(C)C[C@H](O)[C@H](O[C@@H]6OC[C@@H](O[C@@H]7O[C@H](CO)[C@@H](O)[C@H](O)[C@H]7O)[C@H](O)[C@H]6O)[C@@](C)(CO)[C@@H]5CC[C@]43C)[C@@H]2C1 | 12.7
17 | – | CCCCNC(=O)[C@]12CC[C@](C)(C(=O)OC)C[C@H]1C1=CC[C@@H]3[C@@]4(C)C[C@H](O)[C@H](O[C@@H]5OC[C@@H](O[C@@H]6O[C@H](CO)[C@@H](O)[C@H](O)[C@H]6O)[C@H](O)[C@H]5O)[C@@](C)(CO)[C@@H]4CC[C@@]3(C)[C@]1(C)CC2 | 15.8
18 | – | COC(=O)[C@@H](CCSC)NC(=O)[C@]12CC[C@](C)(C(=O)OC)C[C@H]1C1=CC[C@@H]3[C@@]4(C)C[C@H](O)[C@H](O[C@@H]5OC[C@@H](O[C@@H]6O[C@H](CO)[C@@H](O)[C@H](O)[C@H]6O)[C@H](O)[C@H]5O)[C@@](C)(CO)[C@@H]4CC[C@@]3(C)[C@]1(C)CC2 | 203
19 | 94.7 | COC(=O)[C@@]1(C)CC[C@]2(C(=O)NCCc3ccccc3)CC[C@]3(C)C(=CC[C@@H]4[C@@]5(C)C[C@H](O)[C@H](O[C@@H]6OC[C@@H](O[C@@H]7O[C@H](CO)[C@@H](O)[C@H](O)[C@H]7O)[C@H](O)[C@H]6O)[C@@](C)(CO)[C@@H]5CC[C@]43C)[C@@H]2C1 | 21.3
20 | – | COC(=O)[C@@]1(C)CC[C@]2(C(=O)NCCCc3ccccc3)CC[C@]3(C)C(=CC[C@@H]4[C@@]5(C)C[C@H](O)[C@H](O[C@@H]6OC[C@@H](O[C@@H]7O[C@H](CO)[C@@H](O)[C@H](O)[C@H]7O)[C@H](O)[C@H]6O)[C@@](C)(CO)[C@@H]5CC[C@]43C)[C@@H]2C1 | < 2.6
21 | 58.1 | COC(=O)[C@@]1(C)CC[C@]2(C(=O)NCc3ccc(F)cc3)CC[C@]3(C)C(=CC[C@@H]4[C@@]5(C)C[C@H](O)[C@H](O[C@@H]6OC[C@@H](O[C@@H]7O[C@H](CO)[C@@H](O)[C@H](O)[C@H]7O)[C@H](O)[C@H]6O)[C@@](C)(CO)[C@@H]5CC[C@]43C)[C@@H]2C1 | 94.5
